Screens: PubChem BioAssay, several laboratories
KLF5 inh = inhibitors of KLF5 expression; AID 1700; hit rate 0.23% among 290,000; inhibition, % at 5 µM; DLD-1 KLF5 promoter-luciferase reporter, luminescence;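 active means inhibition above a per-plate limit of that plate's mean compound inhibition plus 3 SD, cut at about 60% in these data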;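 further: higher means less KLF5 promoter-driven luciferase light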
Ba/F3 V617F tox = reduce viability of Ba/F3 cells dependent on JAK2V617F | Ba/F3 EpoR-JAK2V617F viability, ATP luminescence | inhibition, % at 5.6 µM | hit rate 1.1% among 220,000 | AID 1446;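 active means inhibition above the campaign mean plus 3 SD over all tested compounds, cut at about 24% in these data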;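 further: cytokine-independent growth of Ba/F3 cells driven by EpoR plus mutant JAK2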
MT stabilizer = microtubule stabilizers in HeLa cells. HeLa tubulin immunostaining HCS, 24 h; share of cells brighter than vehicle mean+2SD. % tubulin-high responders, % at 10 µM. hit rate 0.83% among 200,000. AID 2205;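 active means plate Z-score above 3 for both tubulin-high and condensed-nucleus cell shares, with cell loss under 80%, at 10 µM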;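 further: anti alpha tubulin signal scored within the nucleus-defined area of each cell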
BaF3 parental = counter-screen for JAK2V617F inhibitors: parental Ba/F3 viability inhibitors. CellTiter-Glo ATP luminescence. inhibition, % at 5.6 µM. hit rate 1.1% among 220,000. AID 1486;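 active means inhibition above a per-campaign cutoff, the mean inhibition of all tested compounds plus 3 SD, cut at about 27% in these data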
IEC-6 tox-1 = IEC-6 cytotoxicity, counter-screen for KLF5 inhibitors; inhibition, % at 5 µM; hit rate 0.78% among 290,000; luminescence viability
bCat nuc transl = alters nuclear translocation of beta-catenin in HeLa cells; nuclear translocation activity, % at 5 µM; hit rate 0.3% among 190,000; AID 1665; immunofluorescence imaging;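 active means nuclear translocation activity above 50% at 5 µM, with a well cell count of 50 or more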;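 further: per-cell ratio of nuclear to cytoplasmic median beta-catenin stain intensity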
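Test system: human HeLa cells, native beta-catenin. Compound dosing: 5 µM primary single dose, 0.1% DMSO, 0.02–20 µM confirmation series. Incubation: compound exposure 24 h at 37°C. Detection: beta-catenin immunostaining with DAPI counterstain, 20x imaging, 6 fields/well. Read-out basis: Nuclear/cytoplasmic beta-catenin signal ratio, % activation.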
KLF5 confirm = KLF5 inhibition, confirmation assay; shares compounds with KLF5 inh; DLD-1 KLF5 promoter firefly luciferase reporter, luminescence; inhibition, % at 4 µM; hit rate 79% among 610;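 active means inhibition above a set limit taken from the earlier primary screen, cut at about 63% in these data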
IEC-6 tox-2 = kills rat IEC-6 cells in KLF5 counter-screen | hit rate 56% among 610 | IEC-6 rat intestinal cells, viability luminescence | shares compounds with KLF5 inh | inhibition, % at 4 µM; in the data active means inhibition above about 23%;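 further: cells exposed to compounds for 48 hours before viability read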
IEC-6 cytotox cf = IEC-6 cytotoxicity, confirmation assay; IEC-6 rat intestinal epithelial viability, luminescence; inhibition, % at 5 µM; hit rate 63% among 1,900; shares compounds with IEC-6 tox-1
Of the large screens only hits and unclear results are named; the others gave an inactive call (follow-up assays come after a bar, where shown). A selection: hits, their analogues and other compounds. The true share with any hit is near 2.1%. Unless noted, no stated cut-off is given here; in the data, active means inhibition above about 22%; inactive means the rest.

Cc1cc(C(=O)COC(=O)c2ccccc2Br)c(C)n1CC1CCCO1 (centres undefined)	none (no result: MT stabilizer)
CC(C)Oc1ccccc1C1CC(=O)Nc2cc3c(cc21)OCCO3 (centres undefined)	KLF5 inh 80, Ba/F3 V617F tox 74, BaF3 parental 78, IEC-6 tox-1 88 | KLF5 confirm 98 | IEC-6 tox-2 90 | IEC-6 cytotox cf 56
CC(C)(C)NC(=O)NC(=O)CN1CCN(S(=O)(=O)/C=C/c2ccccc2)CC1	none (no result: Ba/F3 V617F tox, MT stabilizer, BaF3 parental, bCat nuc transl)
O=C1CC(c2ccc(F)cc2)CC2=C1C=Nc1ccccc1N2 (centres undefined)	none
O=C(CCC(=O)N1CCN(c2ccccc2)CC1)Nc1nnc(C2CCCCC2)s1	none (no result: MT stabilizer)
Cc1ccc(C=Nc2ccccc2C(N)=O)s1	KLF5 inh 63, Ba/F3 V617F tox 66, MT stabilizer 22, BaF3 parental 67, IEC-6 tox-1 81 | KLF5 confirm inactive | IEC-6 tox-2 32
CCc1ccccc1Nc1ncnc2ccccc12	none (no result: Ba/F3 V617F tox, MT stabilizer, BaF3 parental, bCat nuc transl)
Cc1ccc(NC(=O)Nc2c(C)[nH]c(=O)[nH]c2=O)cc1Cl	none (no result: Ba/F3 V617F tox, MT stabilizer, BaF3 parental, bCat nuc transl)
Cc1nn(-c2ccccc2)c(C)c1/C=N/NC(=O)c1cc(-c2cccs2)[nH]n1	KLF5 inh 82, Ba/F3 V617F tox 71, MT stabilizer 8.9, BaF3 parental 73, IEC-6 tox-1 72, bCat nuc transl 162 | KLF5 confirm 77 | IEC-6 tox-2 69
Cn1cnc2c(=O)[nH]cc([N+](=O)[O-])c21	none
O=C1C(Nc2ccc(O)cc2)=C/C(=N/S(=O)(=O)c2cccs2)c2ccccc21	KLF5 inh 67, Ba/F3 V617F tox 87, BaF3 parental 101, IEC-6 tox-1 102 | KLF5 confirm 114 | IEC-6 tox-2 102 | IEC-6 cytotox cf 103
COc1ccccc1NC(=S)NC(NC(=O)C(C)C)C(Cl)(Cl)Cl (centres undefined)	none
COc1cc(/C=C/[N+](=O)[O-])ccc1OCc1cccc(C(=O)O)c1	KLF5 inh 71 | KLF5 confirm 67 | IEC-6 tox-2 inactive
CCn1c(C)nc2cc(-c3nc4n(n3)Cc3ccccc3-4)ccc21	KLF5 inh 112, Ba/F3 V617F tox 48, BaF3 parental 42, IEC-6 tox-1 33 | KLF5 confirm 110 | IEC-6 tox-2 39 | IEC-6 cytotox cf 43
O=c1cnnc(N/N=C/c2ccccn2)[nH]1	KLF5 inh 76, Ba/F3 V617F tox 41, BaF3 parental 51 (no result: MT stabilizer) | KLF5 confirm 72 | IEC-6 tox-2 50
CCOc1cc(NS(=O)(=O)c2ccc(NC(C)=O)cc2)c(OCC)cc1NC(=O)C(C)C	none
CCN1CCN(c2nc(Nc3ccc(C)c(C)c3)nc(N)c2[N+](=O)[O-])CC1	none
CCc1ccc(S(=O)(=O)/N=C2\C=C(Nc3ccc(O)cc3)C(=O)c3ccccc32)cc1	KLF5 inh 96, IEC-6 tox-1 102 (no result: Ba/F3 V617F tox, MT stabilizer, BaF3 parental, bCat nuc transl) | KLF5 confirm 69 | IEC-6 tox-2 60 | IEC-6 cytotox cf 67
CCOC(=O)c1sc(NC(=O)c2cc3c(s2)CCC(C)C3)nc1C (centres undefined)	KLF5 inh 86 (no result: bCat nuc transl) | KLF5 confirm 88 | IEC-6 tox-2 inactive
O=c1cc(-c2ccccc2)[nH]c2ccc(F)cc12	KLF5 inh 69, Ba/F3 V617F tox 75, BaF3 parental 74, IEC-6 tox-1 82 (no result: bCat nuc transl) | KLF5 confirm 82 | IEC-6 tox-2 57
COC(=O)c1c(C)[nH]c(C(=O)N2CCN(c3ccc(OC)cc3)CC2)c1C	none
C=CCOc1ccc(C2N3CC4(C)CN2CC(CCC)(C3)C4=O)cc1 (centres undefined)	none
